Measurements reported in ChEMBL document CHEMBL3046238, “Synthesis and biological activity evaluation of 1,2,3-thiadiazole derivatives as potential elicitors with highly systemic acquired resistance” (2009).
Calls of active or inactive are those of the source. The rule behind the calls is not given here.

Tests used:
Assay type in all cases: functional
[1] = test system: Tobacco mosaic virus; assay: (§1) Induction of systemic acquired resistance against Tobacco mosaic virus (TMV) in tobacco plants exposed to 2000 ug/mL compound through irrigation based soil treatment followed by 7 days culture under green house conditions assessed as inhibition of viral growth in leaves infected with Tobacco mosaic virus (TMV) measured 72 hr post viral infection by half-leaf juice rubbing method; design: scale not given: the % may be the effect or the level left
In short: (§2)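 Tobacco plants received compound by leaf spray or by soil irrigation, with double-distilled water as CK. Newly grown leaves were then rub-inoculated with TMV (5.88×10-2 μg/mL), and plants were kept at 25 °C for 72 h. Lesions on inoculated leaves were counted. Inhibition = (CK−A)/CK×100 from mean lesion numbers versus control.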

[2] = test system: Tobacco mosaic virus; assay: as §1, with “50” for “2000”; design: scale not given: the % may be the effect or the level left; in short: as §2
[3] = test system: Tobacco mosaic virus; assay: as §1, with “100” for “2000”; design: scale not given: the % may be the effect or the level left; in short: as §2
[4] = test system: Tobacco mosaic virus; assay: as §1, with “500” for “2000”; design: scale not given: the % may be the effect or the level left; in short: as §2
[5] = test system: Tobacco mosaic virus; assay: as §1, with “1000” for “2000”; design: scale not given: the % may be the effect or the level left; in short: as §2
[6] = test system: Tobacco mosaic virus; assay: as §1, with “leaf spray” for “irrigation based soil treatment”; design: scale not given: the % may be the effect or the level left; in short: as §2
[7] = test system: Tobacco mosaic virus; assay: as §1, with “50” for “2000”, “leaf spray” for “irrigation based soil treatment”; design: scale not given: the % may be the effect or the level left; in short: as §2
[8] = test system: Tobacco mosaic virus; assay: Antiviral activity against Tobacco mosaic virus (TMV) infected tobacco leaves exposed to 2000 ug/mL for 20 min assessed as inhibition of viral growth measured 72 hr post compound treatment compound by half-leaf juice rubbing method
In short: (§3)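 Half-leaf method on tobacco. A fresh leaf from a plant at the 5-6 leaf age was rub-inoculated with TMV (5.88×10-2 μg/mL) and cut along the main vein. One half was immersed in compound solution and the other in double-distilled water, each for 20 min. Halves were kept at 25 °C and 100% humidity for 72 h, then lesions were counted. Three replicates were run. Inhibition = (CK−A)/CK×100 from mean lesion numbers.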

[9] = test system: Tobacco mosaic virus; assay: Antiviral activity against Tobacco mosaic virus (TMV) infected tobacco leaves exposed to 1000 ug/mL for 20 min assessed as inhibition of viral growth measured 72 hr post compound treatment compound by half-leaf juice rubbing method; in short: as §3
[10] = test system: Tobacco mosaic virus; assay: as §1, with “100” for “2000”, “leaf spray” for “irrigation based soil treatment”; design: scale not given: the % may be the effect or the level left; in short: as §2
[11] = test system: Tobacco mosaic virus; assay: as §1, with “500” for “2000”, “leaf spray” for “irrigation based soil treatment”; design: scale not given: the % may be the effect or the level left; in short: as §2
[12] = test system: Tobacco mosaic virus; assay: as §1, with “1000” for “2000”, “leaf spray” for “irrigation based soil treatment”; design: scale not given: the % may be the effect or the level left; in short: as §2
[13] = test system: Tobacco mosaic virus; assay: In vivo antiviral activity against Tobacco mosaic virus (TMV) infected tobacco leaves exposed to 50 ug/mL for 20 min assessed as inhibition of viral growth measured 72 hr post compound treatment compound by half-leaf juice rubbing method; in short: as §3
[14] = test system: Tobacco mosaic virus; assay: In vivo antiviral activity against Tobacco mosaic virus (TMV) infected tobacco leaves exposed to 1000 ug/mL for 20 min assessed as inhibition of viral growth measured 72 hr post compound treatment compound by half-leaf juice rubbing method; in short: as §3
[15] = test system: Tobacco mosaic virus; assay: In vivo antiviral activity against Tobacco mosaic virus (TMV) infected tobacco leaves exposed to 500 ug/mL for 20 min assessed as inhibition of viral growth measured 72 hr post compound treatment compound by half-leaf juice rubbing method; in short: as §3
[16] = test system: Tobacco mosaic virus; assay: In vivo antiviral activity against Tobacco mosaic virus (TMV) infected tobacco leaves exposed to 100 ug/mL for 20 min assessed as inhibition of viral growth measured 72 hr post compound treatment compound by half-leaf juice rubbing method; in short: as §3
[17] = test system: Tobacco mosaic virus; assay: Antiviral activity against Tobacco mosaic virus (TMV) infected tobacco leaves exposed to 500 ug/mL for 20 min assessed as inhibition of viral growth measured 72 hr post compound treatment compound by half-leaf juice rubbing method; in short: as §3
[18] = test system: Tobacco mosaic virus; assay: Antiviral activity against Tobacco mosaic virus (TMV) infected tobacco leaves exposed to 100 ug/mL for 20 min assessed as inhibition of viral growth measured 72 hr post compound treatment compound by half-leaf juice rubbing method; in short: as §3
[19] = test system: Tobacco mosaic virus; assay: Antiviral activity against Tobacco mosaic virus (TMV) infected tobacco leaves exposed to 50 ug/mL for 20 min assessed as inhibition of viral growth measured 72 hr post compound treatment compound by half-leaf juice rubbing method; in short: as §3
[20] = test system: Cytospora mali; assay: Antifungal activity against Valsa mali assessed as growth inhibition at 50 ug/mL measured after 2 days post dose; details: 48 h, read-out: GI
[21] = test system: Alternaria mali; assay: Antifungal activity against Alternaria mali assessed as growth inhibition at 50 ug/mL measured after 2 days post dose; details: 48 h, read-out: GI
[22] = test system: Sclerotinia sclerotiorum; assay: Antifungal activity against Sclerotinia sclerotiorum assessed as growth inhibition at 50 ug/mL measured after 2 days post dose; details: 48 h, read-out: GI
[23] = test system: Botrytis cinerea; assay: Antifungal activity against Botryotinia fuckeliana assessed as growth inhibition at 50 ug/mL measured after 2 days post dose; details: 48 h, read-out: GI
[24] = test system: Puccinia triticina; assay: Antifungal activity against Puccinia triticina inoculated on 500 ug/mL compound pre-treated wheat plants with 3 to 5 leaves assessed as growth inhibition
In short: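 Healthy wheat plants at the 3-5 leaf stage were sprayed with compound (500 μg/mL) and then inoculated with spores. Inhibition percentage was calculated against the corresponding spore stack.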

[25] = test system: Ceratobasidium cereale; assay: Antifungal activity against Ceratobasidium cereale assessed as growth inhibition at 50 ug/mL measured after 2 days post dose
[26] = test system: Botryosphaeria berengeriana; assay: Antifungal activity against Botryosphaeria berengeriana assessed as growth inhibition at 50 ug/mL measured after 2 days post dose
[27] = test system: Phytophthora infestans; assay: Antifungal activity against Phytophthora infestans assessed as growth inhibition at 50 ug/mL measured after 2 days post dose
In short: (§4)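 Compound stock at 500 μg/mL in DMF, diluted with sterile water in the dish and mixed into potato dextrose agar before setting. A 4 mm diameter fungal plug is placed on the plate and cultured at 24-26 °C. Colony diameter is measured after 2 days.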

[28] = test system: Rhizoctonia solani; assay: Antifungal activity against Rhizoctonia solani assessed as growth inhibition at 50 ug/mL measured after 2 days post dose
[29] = test system: Alternaria solani; assay: Antifungal activity against Alternaria solani assessed as growth inhibition at 50 ug/mL measured after 2 days post dose; details: 48 h, read-out: GI
[30] = test system: Fusarium oxysporum f. sp. vasinfectum; assay: Antifungal activity against Fusarium oxysporum f. sp. vasinfectum assessed as growth inhibition at 50 ug/mL measured after 2 days post dose; details: 48 h, read-out: GI
[31] = test system: Alternaria kikuchiana; assay: Antifungal activity against Alternaria kikuchiana assessed as growth inhibition at 50 ug/mL measured after 2 days post dose; details: 48 h, read-out: GI
[32] = test system: Colletotrichum gloeosporioides; assay: Antifungal activity against Glomerella cingulata assessed as growth inhibition at 50 ug/mL measured after 2 days post dose; details: 48 h, read-out: GI
[33] = test system: Colletotrichum lagenaria; assay: Antifungal activity against Colletotrichum lagenaria assessed as growth inhibition at 50 ug/mL measured after 2 days post dose; details: 48 h, read-out: GI
[34] = test system: Ustilaginoidea virens; assay: Antifungal activity against Villosiclava virens assessed as growth inhibition at 50 ug/mL measured after 2 days post dose; details: 48 h, read-out: GI
[35] = test system: Fusarium graminearum; assay: Antifungal activity against Fusarium graminearum assessed as growth inhibition at 50 ug/mL measured after 2 days post dose; details: 48 h, read-out: GI; in short: as §4
[36] = test system: Phomopsis asparagi; assay: Antifungal activity against Phomopsis asparagi assessed as growth inhibition at 50 ug/mL measured after 2 days post dose; details: 48 h, read-out: GI
[37] = test system: Mycosphaerella arachidis; assay: Antifungal activity against Mycosphaerella arachidis assessed as growth inhibition at 50 ug/mL measured after 2 days post dose; details: 48 h, read-out: GI
[38] = test system: Fusarium oxysporum; assay: Antifungal activity against Fusarium oxysporum assessed as growth inhibition at 50 ug/mL measured after 2 days post dose; details: 48 h, read-out: GI
[39] = test system: Fusarium fujikuroi; assay: Antifungal activity against Fusarium fujikuroi assessed as growth inhibition at 50 ug/mL measured after 2 days post dose; details: 48 h, read-out: GI
[40] = test system: Tobacco mosaic virus; assay: as §1, with “10” for “2000”; design: scale not given: the % may be the effect or the level left
In short: (§5)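 Tobacco plants receive compound either as leaf spray or as soil irrigation. Newly grown leaves are then rubbed with TMV (5.88 × 10-2 μg/mL). Plants are held 72 h at 25 °C and viral lesions are counted. Inhibition ratio = (CK − A)/CK × 100, from mean lesion numbers versus control. Water is CK; tiadinil and BTH are positive controls.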

[41] = test system: Tobacco mosaic virus; assay: as §1, with “10” for “2000”, “leaf spray” for “irrigation based soil treatment”; design: scale not given: the % may be the effect or the level left; in short: as §5
[42] = test system: Tobacco mosaic virus; assay: In vivo antiviral activity against Tobacco mosaic virus (TMV) infected tobacco leaves exposed to 10 ug/mL for 20 min assessed as inhibition of viral growth measured 72 hr post compound treatment compound by half-leaf juice rubbing method
[43] = test system: Tobacco mosaic virus; assay: Antiviral activity against Tobacco mosaic virus (TMV) infected tobacco leaves exposed to 10 ug/mL for 20 min assessed as inhibition of viral growth measured 72 hr post compound treatment compound by half-leaf juice rubbing method
In short: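 Direct (in vitro) anti-TMV test by half-leaf method. A tobacco leaf at 5-6 leaf age is rubbed with TMV (5.88 × 10-2 μg/mL) and cut along the main vein. One half is immersed in compound and the other in double-distilled water for 20 min. Halves are kept 72 h at 25 °C and 100% humidity, then lesions are counted. Inhibition is derived from mean lesion numbers on the two halves. Triplicates; DHT is the positive control.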

[44] = test system: Tobacco mosaic virus; assay: In vivo antiviral activity against Tobacco mosaic virus (TMV) infected tobacco leaves exposed to 2000 ug/mL for 20 min assessed as inhibition of viral growth measured 72 hr post compound treatment compound by half-leaf juice rubbing method; in short: as §3
[45] = test system: Puccinia triticina; assay: Antifungal activity against Puccinia triticina inoculated on 100 ug/mL compound pre-treated wheat plants with 3 to 5 leaves assessed as growth inhibition

| SMILES | Activity [1] [%] | Activity [2] [%] | Activity [3] [%] | Activity [4] [%] | Activity [5] [%] | Activity [6] [%] | Activity [7] [%] | growth inhibition (GI) [8] [%] | growth inhibition (GI) [9] [%] | Activity [10] [%] | Activity [11] [%] | Activity [12] [%] | growth inhibition (GI) [13] [%] | growth inhibition (GI) [14] [%] | growth inhibition (GI) [15] [%] | growth inhibition (GI) [16] [%] | growth inhibition (GI) [17] [%] | growth inhibition (GI) [18] [%] | growth inhibition (GI) [19] [%] | growth inhibition (GI) [24] [%] | further results |
| --- | --- | --- | --- | --- | --- | --- | --- | --- | --- | --- | --- | --- | --- | --- | --- | --- | --- | --- | --- | --- | --- |
| O=C(O)c1cccc2nnsc12 [1,2,3-benzothia-diazole-7-carboxylic acid] | 2 | 10 | 0 | 5 | 8 | 12 | 3 | 8 | 6 | 0 | 5 | 8 | 0 | 18 | 5 | 8 | 3 | 5 | 7 |  |  |
| Cc1ccc(NC(=O)c2snnc2C)cc1Cl [TIADINIL] |  |  |  |  |  |  | 63 |  |  |  | 40 |  |  |  | 0 |  | 0 |  |  | 40 | inhibition of growth at 50 µg/mL [20]: 3.6%; inhibition of growth at 50 µg/mL [21]: 32.1%; inhibition of growth at 50 µg/mL [22]: 34.4%; inhibition of growth at 50 µg/mL [23]: 23.9%; growth inhibition (GI) [25]: inactive; growth inhibition (GI) [26]: inactive; growth inhibition (GI) [27]: inactive; growth inhibition (GI) [28]: inactive; inhibition of growth at 50 µg/mL [29]: 0%; inhibition of growth at 50 µg/mL [30]: 5.3%; inhibition of growth at 50 µg/mL [31]: 0%; inhibition of growth at 50 µg/mL [32]: 51.6%; inhibition of growth at 50 µg/mL [33]: 22.8%; inhibition of growth at 50 µg/mL [34]: 12%; inhibition of growth at 50 µg/mL [35]: 25%; inhibition of growth at 50 µg/mL [36]: 60%; inhibition of growth at 50 µg/mL [37]: 13.6%; inhibition of growth at 50 µg/mL [38]: 12.5%; inhibition of growth at 50 µg/mL [39]: 0% |
| CSC(=O)c1cccc2nnsc12 [ACIBENZOLAR-S-METHYL] |  | 92 | 96 | 95 | 98 |  | 92 |  | 8 | 95 | 95 | 97 | 15 |  | 8 | 10 | 4 | 2 | 0 | 0 | Activity [40]: 63%; Activity [41]: 50%; growth inhibition (GI) [42]: 6%; growth inhibition (GI) [43]: 0% |
| CC(N)CC(=O)O (stereo not drawn) | 80 | 46 | 54 | 72 | 80 | 65 | 0 | 5 | 0 | 30 | 50 | 55 | 0 | 10 | 5 | 9 | 7 | 4 | 0 |  | growth inhibition (GI) [44]: 8% |
| N#Cc1c(Cl)c(Cl)c(Cl)c(C#N)c1Cl [CHLOROTHALONIL] |  |  |  |  |  |  |  |  |  |  |  |  |  |  |  |  |  |  |  |  | growth inhibition (GI) [45]: 100% |
| O=C1NCNC(=O)N1 |  |  |  | 8 |  |  |  |  |  |  | 5 |  |  |  | 42 |  | 49 |  |  |  |  |
